Measurements: ChEMBL document CHEMBL1124266, “Stereoelectronic factors influencing the biological activity and DNA interaction of synthetic antitumor agents modeled on CC-1065” (J Med Chem, 1988)
The source made the active and inactive calls. No cut-off for these calls is given here.

What was measured:
[1] = Pseudo-first order rate constant at pH 3 followed spectrophotometrically; assay type: ADME
Method in brief: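 Acid-catalyzed cyclopropyl ring opening in methanolic buffer at pH 3, tracked by loss of the 344–370 nm absorption band. Residual long-wavelength absorbance at 2 weeks subtracted. Rate from ln(A/A₀) vs time, linear for at least 2 half-lives. Drug 20–120 µM.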

[2] = test system: Nucleic Acid; experiment: Induced circular dichroism (ICD), expressed as molar ellipticity, in the presence of calf-thymus DNA; assay type: functional; conditions: Bos taurus
Method in brief: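 Drug stock (1–4 mg/mL in DMA, DMF or DMSO) injected into calf-thymus DNA (11 × 10⁻⁵ M) in 0.01 M phosphate buffer pH 7.2. Final drug 0.85 × 10⁻⁵ M, base-to-drug ratio 13. Stood 24 h at room temperature before CD spectrum. Value is molar ellipticity at long-wavelength maximum, ca. 350 nm.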

[3] = test system: P388; experiment: In vivo optimum dose given on days 1, 5, and 9 to mice implanted intraperitoneally with P388 leukemia cells; assay type: functional, Mus musculus
Method in brief: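 P388 cells (10⁶/mouse) implanted ip into male BDF1 mice on day 0. Dosing ip on days 1, 5 and 9 in 2% DMA/10% Emulphor 620-P/water vehicle. Six mice per group. Optimum dose given in mg/kg per day, judged by increase in median life span.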

[4] = Lipophilic/hydrophilic partitioning (RP-TLC); assay type: ADME; conditions: 2:1 DMF-saline
Method in brief: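 Reverse-phase TLC developed in 2:1 DMF–saline (0.9% NaCl). Plates scanned at 350 nm. R_f values averaged from two to four determinations.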

[5] = test system: P388; experiment: In vivo % increase in life span of treated animals (OD) over that of control mice bearing tumor, determined against P388 leukemia cells; assay type: functional, Mus musculus
Method in brief: (§1)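 Male BDF1 mice inoculated ip with 10⁶ P388 cells (tumor passaged in DBA/2 females) on day 0. Drug ip on days 1, 5, 9 in 2% DMA, 10% Emulphor 620-P, water. Six mice per group. %ILS = (median death day treated / median death day untreated control − 1) × 100, at optimum dose. 30-day survivors counted as cured.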

[6] = test system: L1210; experiment: In vitro concentration required to inhibit 50% growth of murine L1210 leukemia cells; assay type: functional; conditions: Mus musculus, read-out: ID50 (the source's name)
Method in brief: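 Mouse L1210 leukemia cells in RPMI 1634 with 5% fetal calf serum, 0.075% sodium bicarbonate, penicillin 0.1 mg/mL and streptomycin 50 μg/mL. Drug aliquots added to tubes, then cells at approximately 5 × 10³ cells/mL. Incubation 37 °C for 3 days; cell number by Coulter counter. ID₅₀ = nM concentration giving 50% growth inhibition.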

[7] = test system: P388; experiment: In vivo % increase in life span of treated animals (OD) over that of control mice bearing tumor, determined against P388 leukemia cells; NA=no activity(<20% ILS); assay type: functional, organism-based; conditions: Mus musculus
Method in brief: (§2)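 P388 leukemia kept by serial passage in female DBA/2 mice. Male BDF1 mice were given 10^6 cells ip on day 0. Drug was given ip on days 1, 5 and 9 in 2% DMA/10% Emulphor 620-P/water, with six mice per group. Optimum dose was in mg/kg per day. %ILS came from the median day of death versus untreated tumor-bearing controls. Mice alive at 30 days were counted as cured.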

[8] = test system: Mus musculus; experiment: In vivo optimum dose (OD), given on days 1, 5, and 9 to mice bearing P388 leukemia; assay type: functional; method in brief: as §2
[9] = test system: Mus musculus; experiment: In vivo % increase in life span of treated animals (OD) over that of control mice bearing P388 leukemia; assay type: functional; method in brief: as §1

Row | Compound | k [1] | ICD [2] | OD [3] [mg/kg/day] | Rf [4] | ILS [5] [%] | IC50 [6] [nM] | ILS [7] | OD [8] [mg/kg/day] | ILS [9] [%]
1 | Cc1c[nH]c2c1C13CC1CN(C(=O)c1cc4cc(NC(N)=O)ccc4[nH]1)C3=CC2=O (stereo not given) | 1e-05 | 0.047 | 0.06 | 0.89 | 65 | 0.6 | – | – | –
2 | CCCCCCCCCC(=O)N1CC2CC23C1=CC(=O)c1[nH]cc(C)c13 (stereo not given) | – | 0 | 40 | 0.07 | – | 100 | inactive | – | –
3 | Cc1c[nH]c2c1C13CC1CN(C(=O)OC(C)(C)C)C3=CC2=O (stereo not given) | 5e-06 | 0 | – | 0.35 | – | 300 | – | – | –
4 | COc1c(O)c2c(c3cc(C(=O)N4CCc5c4c(O)c(OC)c4[nH]c(C(=O)N6C[C@H]7C[C@@]78C6=CC(=O)c6[nH]cc(C)c68)cc54)[nH]c13)CCN2C(N)=O [(+)-CC-1065] | – | 0.28 | 0.1 | 0.39 | 62 | 0.07 | – | – | –
5 | Cc1c[nH]c2c1C13CC1CN(C(=O)c1cc4ccccc4o1)C3=CC2=O (stereo not given) | 1.1e-05 | 0.006 | – | – | – | 0.04 | – | 0.25 | 110
6 | Cc1c[nH]c2c1C13CC1CN(C(=O)c1cc4ccccc4s1)C3=CC2=O (stereo not given) | 1.1e-05 | 0.007 | 0.8 | 0.41 | 100 | 0.3 | – | – | –
7 | Cc1c[nH]c2c1C13CC1CN(C(=O)c1cc4cc(NC(=O)c5ccccc5)ccc4[nH]1)C3=CC2=O (stereo not given) | – | 0.036 | 0.05 | 0.43 | 82 | 0.07 | – | – | –
8 | Cc1c[nH]c2c1C13CC1CN(C(=O)c1ccc4ccccc4n1)C3=CC2=O (stereo not given) | 1.2e-05 | 0.001 | 6 | 0.5 | 142 | 10 | – | – | –
9 | Cc1c[nH]c2c1C13CC1CN(C(=O)c1ccccn1)C3=CC2=O (stereo not given) | 1.2e-05 | 0 | 15 | 0.76 | 69 | 10 | – | – | –
10 | Cc1c[nH]c2c1C13CC1CN(C(=O)c1ccccc1)C3=CC2=O (stereo not given) | 9e-06 | < 0.001 | 12 | 0.63 | 71 | 3 | – | – | –
11 | COc1c(O)ccc2cc(C(=O)N3CC4CC45C3=CC(=O)c3[nH]cc(C)c35)[nH]c12 (stereo not given) | 1e-05 | 0.037 | 0.05 | 0.63 | 55 | 0.1 | – | – | –
12 | Cc1c[nH]c2c1C13CC1CN(C(=O)c1cc4ccccc4[nH]1)C3=CC2=O (stereo not given) | 1e-05 | 0.036 | 0.4 | 0.45 | 90 | 0.2 | – | – | –
13 | Cc1c[nH]c2c1C13CC1CN(C(=O)c1cc4cc(NC(=O)c5cc6ccccc6o5)ccc4[nH]1)C3=CC2=O (stereo not given) | 1e-05 | 0.05 | 0.05 | 0.3 | 170 | 0.02 | – | – | –
14 | Cc1c[nH]c2c1C13CC1CN(C(=O)c1ccc(NC(=O)c4ccccc4)cc1)C3=CC2=O (stereo not given) | – | 0.011 | 0.5 | 0.42 | 83 | 0.5 | – | – | –
15 | Cc1c[nH]c2c1C13CC1CN(C(=O)c1ccc[nH]1)C3=CC2=O (stereo not given) | – | 0.01 | 1 | 0.7 | 71 | 2 | – | – | –
16 | Cc1c[nH]c2c1C13CC1CN(C(=O)c1ccc4ccccc4c1)C3=CC2=O (stereo not given) | – | 0 | 6 | 0.46 | 73 | 7 | – | – | –
17 | COc1ccc2[nH]c(C(=O)N3CC4CC45C3=CC(=O)c3[nH]cc(C)c35)cc2c1 (stereo not given) | 1e-05 | 0.022 | 0.05 | 0.47 | 95 | 0.01 | – | – | –
18 | Cc1c[nH]c2c1C13CC1CN(C(=O)c1cc4ccccc4n1C)C3=CC2=O (stereo not given) | 1e-05 | 0.003 | – | – | – | 10 | – | 8 | 44
19 | Cc1c[nH]c2c1C13CC1CN(C(=O)c1cc4cc(NC(=O)c5cc6ccccc6[nH]5)ccc4[nH]1)C3=CC2=O (stereo not given) | – | 0.07 | 0.05 | 0.3 | 159 | 0.01 | – | – | –
20 | CCCCCC(=O)Nc1ccc2nc(C(=O)N3CC4CC45C3=CC(=O)c3[nH]cc(C)c35)ccc2c1 (stereo not given) | – | – | 21 | 0.15 | 127 | 100 | – | – | –
21 | Cc1c[nH]c2c1C13CC1CN(S(=O)(=O)c1ccccc1)C3=CC2=O (stereo not given) | – | – | – | 0.58 | – | 900 | – | – | –
22 | CC(=O)N1CC2CC23C1=CC(=O)c1[nH]cc(C)c13 (stereo not given) | – | 0 | 3 | 0.9 | 45 | 20 | – | – | –
23 | Cc1c[nH]c2c1C13CC1CN(C(=O)c1cc4cc(NC(=O)c5cc6cc(NC(N)=O)ccc6[nH]5)ccc4[nH]1)C3=CC2=O (stereo not given) | – | 0.075 | 0.1 | – | 121 | 0.3 | – | – | –
24 | CC1=C(C(=O)N2CC3CC34C2=CC(=O)c2[nH]cc(C)c24)Cc2ccccc21 (stereo not given) | – | 0.004 | 17 | 0.39 | – | 30 | inactive | – | –
25 | Cc1c[nH]c2c1C13CC1CN(S(C)(=O)=O)C3=CC2=O (stereo not given) | 3e-06 | 0 | 25 | 0.82 | 60 | 100 | – | – | –
26 | CCCCCC(=O)N1CC2CC23C1=CC(=O)c1[nH]cc(C)c13 (stereo not given) | 8e-06 | 0 | 2 | 0.35 | 100 | 3 | – | – | –
27 | Cc1c[nH]c2c1C13CC1CN(C(=O)c1cc4cc(NC(=O)c5cc6cc(NC(=O)c7ccccc7)ccc6[nH]5)ccc4[nH]1)C3=CC2=O (stereo not given) | – | 0.033 | 0.1 | 0.3 | 77 | 0.01 | – | – | –
